From ChEMBL document CHEMBL3286116, “Synthesis, biological evaluation and structure-activity correlation study of a series of imidazol-based compounds as Candida albicans inhibitors” (Eur J Med Chem, 2014)
In brackets after ≈: the same amount, converted by molar mass.

How the values were obtained:
Candida albicans [1] = assay: Antifungal activity against Candida albicans ATCC 90028 after 48 hrs by CLSI broth microdilution method; type: functional; settings: ATCC 90028, 48 h
Method in brief: (§1)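 Yeast CLSI broth microdilution (M27-A3). Compounds dissolved in DMSO at 100× the top test concentration, then diluted as serial two-fold dilutions in RPMI 1640 to final 0.125–64. Inoculum was 1.0–1.5 × 10^3 cells mL−1, incubated at 35 °C and read for growth at 48 h. MIC is the lowest concentration giving ≥50% growth inhibition versus growth control. Reported as the median of five replicates and as the geometric mean.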

Candida albicans [2] = assay: Antifungal activity against Candida albicans ATCC 20891 after 48 hrs by CLSI broth microdilution method; type: functional; settings: ATCC 20891, 48 h; method in brief: as §1
Candida albicans [3] = assay: Antifungal activity against Candida albicans PMC 1011 after 48 hrs by CLSI broth microdilution method; type: functional; settings: PMC 1011, 48 h; method in brief: as §1
Pichia kudriavzevii [4] = assay: Antifungal activity against Candida krusei DSM 6128 after 48 hrs by CLSI broth microdilution method; type: functional; settings: DSM 6128, 48 h; method in brief: as §1
Pichia kudriavzevii [5] = assay: Antifungal activity against Candida krusei PMC 0613 after 48 hrs by CLSI broth microdilution method; type: functional; settings: PMC 0613, 48 h; method in brief: as §1
Candida tropicalis [6] = assay: Antifungal activity against Candida tropicalis PMC 0910 after 48 hrs by CLSI broth microdilution method; type: functional; settings: PMC 0910, 48 h; method in brief: as §1
Candida tropicalis [7] = assay: Antifungal activity against Candida tropicalis DSM 11953 after 48 hrs by CLSI broth microdilution method; type: functional; settings: DSM 11953, 48 h; method in brief: as §1
Candida parapsilosis [8] = assay: Antifungal activity against Candida parapsilosis DSM 11224 after 48 hrs by CLSI broth microdilution method; type: functional; settings: Lodderomyces parapsilosis, DSM 11224, 48 h; method in brief: as §1
Candida parapsilosis [9] = assay: Antifungal activity against Candida parapsilosis ATCC 22019 after 48 hrs by CLSI broth microdilution method; type: functional; settings: Lodderomyces parapsilosis, ATCC 22019, 48 h; method in brief: as §1
Nakaseomyces glabratus [10] = assay: Antifungal activity against Candida glabrata PMC 0805 after 48 hrs by CLSI broth microdilution method; type: functional; settings: PMC 0805, 48 h; method in brief: as §1
Nakaseomyces glabratus [11] = assay: Antifungal activity against Candida glabrata PMC 0807 after 48 hrs by CLSI broth microdilution method; type: functional; settings: PMC 0807, 48 h; method in brief: as §1
Cryptococcus neoformans [12] = assay: Antifungal activity against Cryptococcus neoformans PMC 2123 after 72 hrs by CLSI broth microdilution method; type: functional; settings: PMC 2123, 72 h
Method in brief: (§2)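 Cryptococcus neoformans tested by CLSI broth microdilution in RPMI 1640, with serial two-fold dilutions from DMSO stocks at 100× the top concentration, final 0.125–64. Inoculum was 1.0–1.5 × 10^3 cells mL−1 at 35 °C, with growth read at 72 h. MIC is the lowest concentration with ≥50% growth inhibition versus control. Median of five replicates, plus geometric mean.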

Cryptococcus neoformans [13] = assay: Antifungal activity against Cryptococcus neoformans PMC 2136 after 72 hrs by CLSI broth microdilution method; type: functional; settings: PMC 2136, 72 h; method in brief: as §2
Cryptococcus neoformans [14] = assay: Antifungal activity against Cryptococcus neoformans PMC 2115 after 72 hrs by CLSI broth microdilution method; type: functional; settings: PMC 2115, 72 h; method in brief: as §2
Cryptococcus neoformans [15] = assay: Antifungal activity against Cryptococcus neoformans PMC 2103 after 72 hrs by CLSI broth microdilution method; type: functional; settings: PMC 2103, 72 h; method in brief: as §2
Cryptococcus neoformans [16] = assay: Antifungal activity against Cryptococcus neoformans PMC 2107 after 72 hrs by CLSI broth microdilution method; type: functional; settings: PMC 2107, 72 h; method in brief: as §2
Cryptococcus neoformans [17] = assay: Antifungal activity against Cryptococcus neoformans PMC 2102 after 72 hrs by CLSI broth microdilution method; type: functional; settings: PMC 2102, 72 h; method in brief: as §2
Cryptococcus neoformans [18] = assay: Antifungal activity against Cryptococcus neoformans DSM 11959 after 72 hrs by CLSI broth microdilution method; type: functional; settings: DSM 11959, 72 h; method in brief: as §2
Cryptococcus neoformans [19] = assay: Antifungal activity against Cryptococcus neoformans PMC 2111 after 72 hrs by CLSI broth microdilution method; type: functional; settings: PMC 2111, 72 h; method in brief: as §2
[20] = tested on: Trichophyton mentagrophytes; assay: Antifungal activity against Trichophyton mentagrophytes DSM 4870 after 72 hrs by CLSI broth microdilution method; type: functional; settings: DSM 4870, 72 h
Method in brief: (§3)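 Dermatophytes tested by CLSI broth microdilution for filamentous fungi (M38-A2). Serial two-fold dilutions of DMSO-dissolved compound in RPMI 1640, final 0.125–64. Inoculum was 0.4–5 × 10^4 CFU mL−1, incubated at 35 °C and read at 72 h. MIC80 is the lowest concentration giving ≥80% growth inhibition versus growth control. Median of five replicates, plus geometric mean.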

[21] = tested on: Trichophyton mentagrophytes; assay: Antifungal activity against Trichophyton mentagrophytes PMC 6515 after 72 hrs by CLSI broth microdilution method; type: functional; settings: PMC 6515, 72 h; method in brief: as §3
[22] = tested on: Trichophyton mentagrophytes; assay: Antifungal activity against Trichophyton mentagrophytes PMC 6531 after 72 hrs by CLSI broth microdilution method; type: functional; settings: PMC 6531, 72 h; method in brief: as §3
[23] = tested on: Trichophyton mentagrophytes; assay: Antifungal activity against Trichophyton mentagrophytes PMC 6509 after 72 hrs by CLSI broth microdilution method; type: functional; settings: PMC 6509, 72 h; method in brief: as §3
[24] = tested on: Trichophyton mentagrophytes; assay: Antifungal activity against Trichophyton mentagrophytes PMC 6503 after 72 hrs by CLSI broth microdilution method; type: functional; settings: PMC 6503, 72 h; method in brief: as §3
[25] = tested on: Trichophyton mentagrophytes; assay: Antifungal activity against Trichophyton mentagrophytes PMC 6552 after 72 hrs by CLSI broth microdilution method; type: functional; settings: PMC 6552, 72 h; method in brief: as §3
Nannizzia gypsea [26] = assay: Antifungal activity against Microsporum gypseum PMC 7303 after 72 hrs by CLSI broth microdilution method; type: functional; settings: PMC 7303, 72 h; method in brief: as §3
Nannizzia gypsea [27] = assay: Antifungal activity against Microsporum gypseum PMC 7331 after 72 hrs by CLSI broth microdilution method; type: functional; settings: PMC 7331, 72 h; method in brief: as §3
Nannizzia gypsea [28] = assay: Antifungal activity against Microsporum gypseum DSM 3824 after 72 hrs by CLSI broth microdilution method; type: functional; settings: DSM 3824, 72 h; method in brief: as §3
[29] = Cytotoxicity against human A549 cells after 48 hrs by MTT assay; type: cell-based
Method in brief: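 A549 cells (ATCC CCL-185) seeded at 2 × 10^4/well in phenol-red-free RPMI 1640 with 10% FBS, L-glutamine, penicillin and streptomycin, at 37 °C and 5% CO2. Exposed 48 h to DMSO-dissolved compounds (final 16–256; at least five concentrations, triplicate). MTT added for 3–4 h, crystals solubilized, OD read at 570 nm. CC50 taken versus the DMSO control. Mean ± SD of two independent experiments.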

Candida albicans [30] = assay: Antifungal activity against Candida albicans ATCC 24433 after 48 hrs by CLSI broth microdilution method; type: functional; settings: ATCC 24433, 48 h; method in brief: as §1
Candida albicans [31] = assay: Antifungal activity against Candida albicans ATCC 3153 after 48 hrs by CLSI broth microdilution method; type: functional; settings: ATCC 3153, 48 h; method in brief: as §1
Candida albicans [32] = assay: Antifungal activity against Candida albicans ATCC 10231 after 48 hrs by CLSI broth microdilution method; type: functional; settings: ATCC 10231, 48 h; method in brief: as §1
Candida albicans [33] = assay: Antifungal activity against Candida albicans ATCC 76615 after 48 hrs by CLSI broth microdilution method; type: functional; settings: ATCC 76615, 48 h; method in brief: as §1
Candida albicans [34] = assay: Antifungal activity against Candida albicans ATCC 10261 after 48 hrs by CLSI broth microdilution method; type: functional; settings: ATCC 10261, 48 h; method in brief: as §1

## O=C(OC(Cn1ccnc1)c1ccc(F)cc1)N1CCN(c2ccc(Cl)cc2)CC1 (centres undefined)
Candida albicans [1]
  MIC50: 0.5 µg/mL (≈ 1.17 µM)
Candida albicans [2]
  MIC50: 0.5 µg/mL (≈ 1.17 µM)
Candida albicans [3]
  MIC50: 0.5 µg/mL (≈ 1.17 µM)
Pichia kudriavzevii [4]
  MIC50: 8 µg/mL (≈ 18.7 µM)
Pichia kudriavzevii [5]
  MIC50: 1 µg/mL (≈ 2.33 µM)
Candida tropicalis [6]
  MIC50: 2 µg/mL (≈ 4.66 µM)
Candida tropicalis [7]
  MIC50: 2 µg/mL (≈ 4.66 µM)
Candida parapsilosis [8]
  MIC50: 0.25 µg/mL (≈ 0.583 µM)
Candida parapsilosis [9]
  MIC50: 2 µg/mL (≈ 4.66 µM)
Nakaseomyces glabratus [10]
  MIC50: 2 µg/mL (≈ 4.66 µM)
Nakaseomyces glabratus [11]
  MIC50: 8 µg/mL (≈ 18.7 µM)
Cryptococcus neoformans [12]
  MIC50: 4 µg/mL (≈ 9.33 µM)
Cryptococcus neoformans [13]
  MIC50: 4 µg/mL (≈ 9.33 µM)
Cryptococcus neoformans [14]
  MIC50: 4 µg/mL (≈ 9.33 µM)
Cryptococcus neoformans [15]
  MIC50: 2 µg/mL (≈ 4.66 µM)
Cryptococcus neoformans [16]
  MIC50: 1 µg/mL (≈ 2.33 µM)
Cryptococcus neoformans [17]
  MIC50: 4 µg/mL (≈ 9.33 µM)
Cryptococcus neoformans [18]
  MIC50: 4 µg/mL (≈ 9.33 µM)
Cryptococcus neoformans [19]
  MIC50: 4 µg/mL (≈ 9.33 µM)
[20]
  MIC80: 16 µg/mL (≈ 37.3 µM)
[21]
  MIC80: 8 µg/mL (≈ 18.7 µM)
[22]
  MIC80: 8 µg/mL (≈ 18.7 µM)
[23]
  MIC80: 16 µg/mL (≈ 37.3 µM)
[24]
  MIC80: 16 µg/mL (≈ 37.3 µM)
[25]
  MIC80: 32 µg/mL (≈ 74.6 µM)
Nannizzia gypsea [26]
  MIC80: 16 µg/mL (≈ 37.3 µM)
Nannizzia gypsea [27]
  MIC80: 4 µg/mL (≈ 9.33 µM)
Nannizzia gypsea [28]
  MIC80: 16 µg/mL (≈ 37.3 µM)
[29]
  CC50 at 48 h: 78.4 µg/mL (≈ 183 µM)
Candida albicans [30]
  MIC50: 4 µg/mL (≈ 9.33 µM)
Candida albicans [31]
  MIC50: 8 µg/mL (≈ 18.7 µM)
Candida albicans [32]
  MIC50: 2 µg/mL (≈ 4.66 µM)
Candida albicans [33]
  MIC50: 8 µg/mL (≈ 18.7 µM)
Candida albicans [34]
  MIC50: 1 µg/mL (≈ 2.33 µM)
